# TAAR1 antag: human TAAR1 antagonists, primary screen, Fluo-8 calcium fluorescence, CHO RD-HGA16 cells; actives 1.5% (n = 360,000); antagonist; Trace amine-associated receptor 1 (Homo sapiens), Q96RJ0; inhibition, % at 3 µM;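 active = inhibition above a per-plate cutoff, the mean inhibition of test compounds on that plate plus 3 SD, cut at about 49% in these data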
# Target sequence (Q96RJ0 whole entry, looked up): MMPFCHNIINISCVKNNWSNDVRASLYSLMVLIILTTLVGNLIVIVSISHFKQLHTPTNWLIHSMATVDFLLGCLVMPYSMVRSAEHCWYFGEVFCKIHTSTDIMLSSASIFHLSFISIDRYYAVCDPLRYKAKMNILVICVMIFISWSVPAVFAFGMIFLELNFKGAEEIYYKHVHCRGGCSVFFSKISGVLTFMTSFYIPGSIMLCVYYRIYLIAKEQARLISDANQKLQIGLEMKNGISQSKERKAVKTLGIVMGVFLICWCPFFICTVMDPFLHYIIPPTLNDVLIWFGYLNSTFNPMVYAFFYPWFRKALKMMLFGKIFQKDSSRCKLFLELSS
#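 Test system – hTAAR1-expressing CHO RD-HGA16 cells, Gα16-coupled · Also added – β-PEA at EC80 concentration, post-compound challenge · Compound – 3 µM, single point · Incubation – dye loading 75 min at 37 °C, then 30 min room temperature · Measured by – Fluo-8 intracellular calcium dye fluorescence, real-time kinetic reads · Benchmarks – vehicle and agonist controls · Replicates – singlicate, one well per test compound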
# CHO parental Ca: ATP-evoked calcium signal inhibitors, parental CHO, primary screen, counter-screen for OX1R antagonist project, cell-based, fluorescence, Fluo-8 calcium dye; parental CHO-K1, ATP-induced calcium, Fluo-8 fluorescence; inhibition, % at 5.6 µM; actives 0.63% (n = 330,000);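 active = inhibition above that plate's mean sample inhibition plus 3 SD, cut at about 26% in these data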
#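 Test system: parental CHO cells; detection: calcium-sensitive Fluo-8 fluorescence; evaluation: percent inhibition of calcium signal; also added: ATP as calcium-mobilizing challenge; repeats: one well per compound; control set: ATP-challenged DMSO wells low, unchallenged DMSO wells high; compound: single nominal dose of 5.6 µM per compound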
# OX1R antag-1: antagonists of human orexin 1 receptor (OX1R). Orexin/Hypocretin receptor type 1 (Homo sapiens), O43613. OX1R-expressing cells, FRET antagonist read-out. inhibition, % at 6.6 µM. actives 1.8% (n = 330,000). AID 485270, 2010; in the data active = inhibition mostly above about 38%, no sharp cut-off; inactive = mostly below about 40%
# Target sequence (O43613 whole entry, looked up): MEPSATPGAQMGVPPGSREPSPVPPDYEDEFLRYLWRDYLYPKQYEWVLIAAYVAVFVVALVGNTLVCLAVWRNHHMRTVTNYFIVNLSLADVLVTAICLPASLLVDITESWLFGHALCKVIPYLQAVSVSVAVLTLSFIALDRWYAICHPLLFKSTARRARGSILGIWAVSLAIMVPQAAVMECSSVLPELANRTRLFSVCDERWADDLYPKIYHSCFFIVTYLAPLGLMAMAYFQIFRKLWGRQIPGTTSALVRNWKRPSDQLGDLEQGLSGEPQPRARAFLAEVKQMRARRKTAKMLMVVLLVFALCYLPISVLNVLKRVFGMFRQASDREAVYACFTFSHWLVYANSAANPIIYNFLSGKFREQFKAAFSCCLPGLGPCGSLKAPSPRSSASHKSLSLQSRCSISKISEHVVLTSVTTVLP
# TAAR1 agonist: human TAAR1 agonists, primary screen, Fluo-8 calcium fluorescence, CHO RD-HGA16 cells; Trace amine-associated receptor 1 (Homo sapiens), Q96RJ0; vehicle wells 0%, saturating PEA agonist 100%; activation, % at 3 µM; actives 0.99% (n = 360,000);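 active = activation above the mean activation of all test compounds in the run plus 3 SD, cut at about 38% in these data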
#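 test system = CHO RD-HGA16 cells carrying human TAAR1 plus Gα16 | schedule = 17-24 h seeding, 75 min 37 °C dye, 30 min RT | compound dosing = 3 µM single concentration | control set = DMSO and PEA EC100 | replicates = n 1 | signal = Fluo-8 fluorescence, 5 s baseline then 140 s kinetic read | measure = percent activation vs PEA EC100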
# OX1R antag-2: OX1R (HCRTR1) antagonists, primary screen, fluorescence, CHO/OX1R cells, Fluo-8 calcium, orexin A. inhibition, % at 5 µM. Fluo-8 calcium fluorescence. actives 0.43% (n = 330,000). Orexin/Hypocretin receptor type 1 (Homo sapiens), O43613. AID 434989, 2010;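 active = inhibition above its plate's threshold, mean inhibition of all tested compounds on the plate plus 3 SD, cut at about 37% in these data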
# TAAR1 ag conf: human TAAR1 agonists, retest of hits, confirmation, Fluo-8 calcium fluorescence, CHO RD-HGA16 cells. activation, % at 3 µM. scaled: DMSO 0%, maximal phenethylamine 100%. actives 82% (n = 2,400). shares compounds with TAAR1 agonist;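 active = activation above a cutoff set at the run's mean compound activation plus 3 SD, cut at about 39% in these data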
# Ga16 nonsel ag: nonselective calcium mobilization agonists, CHO-Ga16 cells, counter-screen for hTAAR1 agonist project, cell-based, fluorescence, CHO-Ga16 parental line. activation, % at 3 µM. shares compounds with TAAR1 agonist. actives 50% (n = 2,400). Fluo-8 calcium fluorescence; normalized to maximal ATP response, DMSO zero. AID 651787, 2012;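 active = activation above the run cutoff, the mean activation over all tested wells plus 3 SD, cut at about 12% in these data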
# TAAR1 desens: TAAR1 desensitization by agonist hits, confirmation, counter-screen for TAAR1 agonist project, cell-based, fluorescence, tachyphylaxis; shares compounds with TAAR1 agonist; CHO RD-HGA16 hTAAR1, Fluo-8 calcium, beta-PEA response inhibition; inhibition, % at 3 µM; actives 46% (n = 2,400); AID 651951, 2012;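 active = inhibition above the run cutoff, the mean inhibition of all test compounds plus 3 SD, cut at about 49% in these data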;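 note: beta-PEA stimulus applied at its EC80; loss of beta-PEA calcium signal after compound pretreatment read as receptor desensitization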
# Ga16 antag count: inhibition of ATP-evoked calcium response in CHO-Ga16 cells, counter-screen for TAAR1 agonist project, cell-based, fluorescence; shares compounds with TAAR1 agonist; CHO-Ga16 ATP-induced calcium, Fluo-8 fluorescence; inhibition, % at 3 µM; actives 39% (n = 2,400); AID 651952, 2012;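 active = inhibition above the plate's mean compound inhibition plus 3 SD, computed per plate, cut at about 22% in these data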
# Numbers stand for hits; - = inactive; . = no result given; ! = not confirmed by another sample. Only some compounds are listed: those with a hit (about 3.9% of all), similar ones and a draw of the others.
SMILES,TAAR1 antag,CHO parental Ca,OX1R antag-1,TAAR1 agonist,OX1R antag-2,TAAR1 ag conf,Ga16 nonsel ag,TAAR1 desens,Ga16 antag count
CCCC[C@H](CN(N=O)[C@@H](Cc1ccccc1)CN(C)N=O)N(CCc1ccccc1)N=O,-,-,-,56.5,-,63.5,-,-,-
COc1ccc2oc(=O)c(C(=O)NCc3ccc(F)cc3)cc2c1,-,-,-,-,-,.,.,.,.
COc1ccc(N(CC(=O)N2CCc3ccccc3C2)S(C)(=O)=O)cc1OC,-,-,-,51,-,-,-,-,-
COC(=O)c1c(C)[nH]c(C(=O)COc2ccc3ccc(=O)oc3c2)c1C,51,-,-,59,-,-,14,50,31
O=C(N/N=C/c1ccncc1)c1sc2ccccc2c1Cl,-,-,-,-,-,.,.,.,.
O=C(NCCNC(=O)c1ccc(-c2ccc(Cl)c(Cl)c2)o1)c1cnccn1,82,-,-,63,-,57,40,72,51
CCc1nc2ccc(C(=O)NCCc3ccccn3)cn2c1N(C)CCC(C)C,-,.,.,-,.,.,.,.,.
CCCCCCCC/C=C\CCCCCCCC(=O)NCCO,-,-,-,-,-,.,.,.,.
O=C(Nc1nnc(-c2ccccc2)o1)c1ccc(Cl)cc1,-,-,-,76,-,-,16,-,-
c1ccc(-c2nc3ccccc3[nH]2)nc1,-,-,-,-,-,.,.,.,.
O=C(CCN1C(=O)[C@@H]2Cc3ccccc3CN2C1=O)NCc1ccccc1Cl,-,-,-,-,-,.,.,.,.
COc1ccc(C(=O)NC(=S)NNC(=O)c2ccccc2O)cc1,-,-,-,80,-,57,55,-,27
c1ccc([C@H]2CNCCN2CCc2cccc3ccccc23)cc1,-,-,-,54,-,76,20,53,24
Cn1c(-c2c(N)n(CCc3ccccc3)c3nc4ccccc4nc23)nc2ccccc21,.,-,-,.,-,.,.,.,.
COc1cccc(-c2c(C(=O)N/N=C(\C)c3ccc(Cl)s3)nnn2-c2nonc2N)c1,59,-,-,89,-,82,52,64,39
CC1(c2ccc(Cl)cc2)NC(=O)N(CC(=O)Nc2ccc3c(c2)OCO3)C1=O (stereo unspecified),-,.,.,59,.,77,24,54,24
CCOC(=O)c1[nH]c2ccc(Cl)cc2c1NC(=O)/C=C/c1ccc2c(c1)OCO2,-,-,-,-,-,.,.,.,.
Cc1cc(OCC(O)CNC(C)c2ccccc2)ccc1C(C)C (stereo unspecified),-,-,-,62.7,-,70.7,32.1,53.7,32.1
Cc1ccc2[nH]c(=O)c(C(c3nnnn3CC3CCCO3)N3CCc4ccccc4C3)cc2c1 (stereo unspecified),-,-,-,-,-,.,.,.,.
Cn1nnnc1SCC(=O)Nc1ccccc1[N+](=O)[O-],-,-,-,-,-,.,.,.,.
O=C(N/N=C/c1ccccc1F)c1cc2c(ccc3ccccc32)o1,-,-,-,-,-,.,.,.,.
C=CCN1C(=O)CS/C1=N\S(=O)(=O)c1ccc(Cl)cc1,-,-,-,-,-,.,.,.,.
COc1ccc(N(C(=O)CCl)C(C(=O)NCCc2ccccc2)c2cccs2)cc1Cl (stereo unspecified),-,-,-,40,-,-,-,-,-
CCOC(=O)C1=C(C(=O)OCC)C2N(Cc3ccc(Br)cc3)c3ccccc3[C@@]23C[C@@H](C(=O)OC)N(S(=O)(=O)c2cccs2)C3=N1 (stereo partly specified),-,.,.,-,.,.,.,.,.
COc1cccc(CN(C)C(=O)[C@@H](Cc2ccccc2)NC(=O)[C@H]2O[C@@H](n3ccc(=O)[nH]c3=O)[C@H](O)[C@@H]2O)c1,-,.,.,-,.,.,.,.,.
SMILES,TAAR1 antag,CHO parental Ca,OX1R antag-1,TAAR1 agonist,OX1R antag-2,TAAR1 ag conf,Ga16 nonsel ag,TAAR1 desens,Ga16 antag count
O=C(Cc1ccc(-n2cccc2)cc1)NCc1ccccc1Cl,50.2,-,-,76.7,-,-,-,-,-
O=C(c1cc(-c2ccccc2)on1)N1CCc2ccccc2C1,-,-,-,48.4,-,-,-,-,-
O=C(c1[nH]c(C(F)(F)F)nc1-c1ccccc1)N1CCc2ccccc2C1,-,.,.,81.3,.,93.2,-,55.7,-
COC(=O)[C@]12C[C@H](CC(=O)N3CCSCC3)C(=O)N(Cc3ccccc3)C1=C[C@H](C(C)C)O[C@@H]2C1CC1,-,.,.,-,.,.,.,.,.
O=C(NCc1ccccc1)c1cccc2c(-c3cccnc3)coc12,-,.,.,-,.,.,.,.,.
Cn1c(=O)oc2cc(S(=O)(=O)CCC(=O)NCCc3ccccc3)ccc21,-,-,-,70.5,-,-,-,-,-
O=C(c1ccccc1)c1c(-c2ccccc2)[nH]n(-c2ccccc2)c(=O)c1=O,-,-,-,-,-,.,.,.,.
O=C(N[C@H](C(=O)N1CCC[C@H]1C(=O)NCCc1ccccc1Cl)c1ccccc1)c1ccco1,-,.,.,41.0,.,56.5,-,59.9,-
CCOc1ccccc1/C=N/NC(=O)c1cccc(S(=O)(=O)N2CCOCC2)c1,-,-,-,-,-,.,.,.,.
COc1ccc(/C=C2\Sc3ccc(C(=O)N4CCCC4)cc3N(C)C2=O)cc1OC,.,-,-,.,-,.,.,.,.
COc1ccc(-n2nc3c(N4CCC(C(=O)NCC(C)c5ccccc5)CC4)nnc(C)c3c2C)cc1 (stereo unspecified),-,-,-,59,-,56,-,-,-
COc1ccc(C(=O)NNC(=S)NC(=O)c2cccc([N+](=O)[O-])c2)cc1,-,-,-,66,-,88,64,-,26
Nc1nc(N)c(N=O)c(Nc2cccc(Cl)c2)n1,-,.,.,67.8,.,127.9,48.5,52.8,-
O=C(O)c1ccc(N/N=C/c2ccc(-c3ccccc3Cl)o2)cc1,-,-,-,97,-,56,39,-,-
CCCCc1ccc(NC(=O)C2CCN(S(C)(=O)=O)CC2)cc1,-,-,-,57,-,-,-,-,-
COC(=O)C1=C(C)N(Cc2cccc(C(F)(F)F)c2)C(=NCC2CC2)NC1c1cccc(C(F)(F)F)c1 (stereo unspecified),56,.,.,50,.,53,26,54,44
FC(F)(F)c1ccccc1Cc1c(-c2ccco2)nc2ccc(Br)cn12,-,.,.,-,.,.,.,.,.

# Screens deposited in PubChem BioAssay by The Scripps Research Institute Molecular Screening Center.
